Laboratory results from paper PMC6474797 (ACS chemical biology, 2019).

Tests used:
[1] = Critical aggregation concentration; type: physicochemical
Summary of the method: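 Colloids were formulated in PBS with 0.01% UP80 and 10 μM of a cholesteryl BODIPY FRET pair (FL C12 donor, 542/563 C11 acceptor; 0.875:0.125) added to the drug stock. They were diluted 10-fold into PBS or serum media and read by fluorescence (excitation 490 nm, acceptor emission 575 nm). Dye-free comparison was by DLS scattering intensity (830 nm laser, 158° detector).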

[2] = with PLAC–PEG polymer, compared with PPD colloids; cited from earlier work

measured CAC with or without BODIPY dyes ([1]; PBS, fluorescence versus light scattering methods) | critical aggregation concentration (CAC) ([1]; protein-free media, light scattering (Figure S3)) | critical aggregation concentration (CAC) ([1]; serum-containing media, colloids with 10 μM BODIPY FRET pair, 0.01% UP80, diluted 10-fold, fluorescence intensity) | SMILES | drug loading [2]
no difference | low micromolar | increased with serum content | C[C@]12CC[C@@H]3c4ccc(O)cc4C[C@@H](CCCCCCCCC[S+]([O-])CCCC(F)(F)C(F)(F)F)[C@H]3[C@@H]1CC[C@@H]2O (stereo partly shown) [fulvestrant] | 
 |  |  | CC(=O)O[C@@]12CO[C@@H]1C[C@H](O)[C@@]1(C)C(=O)[C@H](O)C3=C(C)[C@@H](OC(=O)[C@H](O)[C@@H](NC(=O)OC(C)(C)C)c4ccccc4)C[C@@](O)([C@@H](OC(=O)c4ccccc4)[C@H]21)C3(C)C [docetaxel] | significantly lower drug loading
